Laboratory results: PubChem BioAssay
Results filed as inconclusive are left out.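 How the source made its calls, unless noted: active means growth inhibition above 25% in both replicates, a cutoff set 3 SD above the mean; inconclusive means above 25% in only one replicate; inactive means the rest.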

What was measured:
[1] = OD615 S. cerevisiae growth inhibition, permissive medium, pilot counter-assay, permissive growth control for S. cerevisiae lifespan shortening project (AID 705); conditions: OD615, 24 h, at 10 µM, stronger effect = higher value
How it was run: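 System: Engineered DeaD yeast | Buffer or medium: SC raffinose/galactose permissive medium | Doses: 10 µM single dose, 0.25% DMSO | Times: 24 h exposure, 30 °C | Measured by: OD615 turbidity read | Read-out: Yeast growth inhibition indicated by reduced 24 h OD615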

[2] = Restrictive medium S. cerevisiae growth inhibition, OD615, pilot screen of yeast lifespan reduction project, restrictive growth control (AID 706;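 active means growth inhibition above a set limit, 3 SD over mean compound inhibition, in both replicates, cut at about 43% in these data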;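 further: modified DeaD lifespan yeast strain shifted to restrictive glucose medium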); conditions: OD615, 48 h, at 10 µM, stronger effect = higher value
How it was run: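 Assay system: engineered S. cerevisiae DeaD strain; Buffer or medium: CSMM-D glucose medium; Dosing: 10 µM compound, 0.25% DMSO; Times: cell pre-growth 4 h, compound exposure 48 h, 30 °C; Detection: absorbance (optical density) measured at 615 nm.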

[3] = viability gain of MRP-1-high H69AR cells under doxorubicin, pilot screen, MRP-1 activator project, CellTiter-Glo, duplicate (AID 807;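 active means viability increase at or above a cutoff of the median across tested compounds plus 3 SD, cut at about 8.5% in these data, passing the limit was not always enough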;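 further: compound pretreatment 18-22 h then 72 h combined with doxorubicin; 0% = doxorubicin alone and 100% = vehicle without doxorubicin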); conditions: H69AR viability with doxorubicin, CellTiter-Glo luminescence; at 10 µM; stronger effect = higher value
[4] = growth suppression of beta-catenin knockout HCT116, pilot screen, human colon tumor cells (AID 823;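 active means cell viability at or below a set limit in both duplicate runs, the limit being the all-compound median minus 4 SD, cut at about 23% in these data, passing the limit was not always enough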;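 further: 0% = wells killed by 20 µM Hyamine and 100% = untreated DMSO cell wells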); conditions: CellTiter-Glo, 60 h, at 10 µM, stronger effect = lower value
[5] = growth suppression of PTEN-deleted HCT116, pilot screen, cell-based, HCT116 clonal line, CellTiter-Glo (AID 824;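 active means viability at or below 27.92% in each of two runs, the all-compound median minus 4 SD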;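 further: 0% = 20 µM Hyamine control and 100% = vehicle cell control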); conditions: 60 h, at 10 µM, stronger effect = lower value
[6] = inhibitors of the yeast RAM network, pilot screen, dse1pr::URA3 reporter, 5-FOA selection (AID 869;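 active means inhibition over a set limit, the all-compound mean plus 3 SD, in both replicate runs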;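 further: 0% = DMSO wells with no growth and 100% = 10 µM 1-NA-PP1 with full growth; RAM network block rescues cells from 5-FOA so hits raise OD615 growth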); conditions: S. cerevisiae dse1pr::URA3 5-FOA growth, OD615, 2 d; at 10 µM; stronger effect = higher value; strain carries analog-sensitive mutant Cbk1 kinase
[7] = RAM signaling pathway blockade in yeast – S. cerevisiae, Pdr1DBD-CYC8 efflux-inhibited sensitized strain, primary screen (AID 1298;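 active means RAM network inhibition above 8.4% in each of two replicates, 3 SD over the compound average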;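 further: 0% = DMSO untreated cells without growth and 100% = 10 µM 1-NA-PP1 full growth; higher means more yeast growth rescued from 5-FOA killing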); conditions: S. cerevisiae cbk1-as DSE1-URA3 strain, 5-FOA growth OD615, 2 d; at 50 µM; stronger effect = higher value

CC1(C)CC(=O)C(=CN2CCN(C(=O)c3ccco3)CC2)C(=O)C1
inactive: growth inhibition [1] -20.6% | growth inhibition [2] -9.23% | viability increase [3] 0.72% | viability [4] 100% | viability [5] 90.3% | inhibition [6] 2.93% | RAM network inhibition [7] 3.19%

CCC(C)NC(=O)C(NS(=O)(=O)c1ccc2c(c1)c(=O)n(C)c(=O)n2C)c1ccccc1 (stereo unspecified)
inactive: growth inhibition [1] -5.69% | growth inhibition [2] -11.3% | viability increase [3] -1.17% | viability [4] 101% | viability [5] 96.6% | inhibition [6] 1.19% | RAM network inhibition [7] 4.7%

C=CCn1c(=O)c2c(nc3n2CC(C)CN3c2cccc(OC)c2)n(C)c1=O (stereo unspecified)
inactive: growth inhibition [1] -16.1% | growth inhibition [2] -8.79% | viability increase [3] -3.27% | viability [4] 97.7% | viability [5] 98.8% | inhibition [6] 1.56% | RAM network inhibition [7] 5.52%

O=C(NCC1CCCO1)c1ccc(CS(=O)(=O)c2ccc(Br)cc2)o1 (stereo unspecified)
inactive: growth inhibition [1] -9.31% | growth inhibition [2] -13.1% | viability increase [3] -1.53% | viability [4] 97.8% | viability [5] 97.9% | inhibition [6] 1.06% | RAM network inhibition [7] 2.45%

COc1cc(NC(=O)c2cc3c(C)nc4ccccc4c3o2)cc(OC)c1OC
inactive: growth inhibition [1] 7.32% | growth inhibition [2] 13.2% | viability increase [3] -5.18% | viability [4] 86.2% | viability [5] 86.7% | inhibition [6] 0.93% | RAM network inhibition [7] 0.97%

O=c1c2cnn(-c3ccccc3)c2ncn1Cc1cccc(Cl)c1
inactive: growth inhibition [1] 2.21% | growth inhibition [2] 2.59% | viability increase [3] 3.21% | viability [4] 102% | viability [5] 91.7% | inhibition [6] 3.21% | RAM network inhibition [7] 6.55%

Cc1ccc(-n2nc(C)c3c2OC(N)=C(C#N)C3c2cccs2)cc1 (stereo unspecified)
inactive: growth inhibition [1] -14.8% | growth inhibition [2] -26.3% | viability increase [3] -3.41% | viability [4] 90.5% | viability [5] 88.5% | inhibition [6] 1.91% | RAM network inhibition [7] 0.52%

O=C1CC(NCc2ccc3c(c2)OCO3)C(=O)N1CCc1ccccc1 (stereo unspecified)
inactive: growth inhibition [1] -16% | growth inhibition [2] -11.1% | viability increase [3] -2.06% | viability [4] 102% | viability [5] 104% | inhibition [6] 1.88% | RAM network inhibition [7] 0.51%

COc1ccc(OCc2nnc(SCC(=O)O)n2N)cc1
inactive: growth inhibition [1] -6.54% | growth inhibition [2] 5.32% | viability increase [3] 1.25% | viability [4] 106% | viability [5] 94.8% | inhibition [6] 0.66% | RAM network inhibition [7] -2.27%

CC(=O)c1ccc(NC(=O)CSC(C)C)cc1
inactive: growth inhibition [1] -0.135% | growth inhibition [2] -18.6% | viability increase [3] -0.64% | viability [4] 102% | viability [5] 97.9% | inhibition [6] 1.36% | RAM network inhibition [7] 0.37%

O=C(CN1CCOc2ccccc21)N1CCN(c2cccc(Cl)c2)CC1
inactive: growth inhibition [1] 6% | growth inhibition [2] 18.6% | viability increase [3] -4.17% | viability [4] 84.1% | viability [5] 84.4% | inhibition [6] 2.77% | RAM network inhibition [7] 4.14%

O=C(CCCCC(=O)N1CCN(c2ccccc2)CC1)N1CCN(c2ccccc2)CC1
inactive: growth inhibition [1] -2.23% | growth inhibition [2] 8.9% | viability increase [3] 0.82% | viability [4] 94.6% | viability [5] 86% | inhibition [6] 1.74% | RAM network inhibition [7] -0.46%

CCN1CCN(C(=O)c2cc3c(-c4ccc(Cl)cc4)nn(C)c3s2)CC1
inactive: growth inhibition [1] -4.23% | growth inhibition [2] 16% | viability increase [3] -7.68% | viability [4] 38.5% | viability [5] 52.7% | inhibition [6] 2.21% | RAM network inhibition [7] 1.3%

CCOC(=O)c1ccccc1NC(=O)C1COc2ccccc2O1 (stereo unspecified)
inactive: growth inhibition [1] -25.8% | growth inhibition [2] -30.7% | viability increase [3] 4.16% | viability [4] 83.2% | viability [5] 87.8% | inhibition [6] 1.09% | RAM network inhibition [7] 4.22%

CCOC(=O)C(C(=O)Nc1ccccc1)C1CCCCC1 (stereo unspecified)
inactive: growth inhibition [1] -7.22% | growth inhibition [2] 1.79% | viability increase [3] -5.02% | viability [4] 86.1% | viability [5] 86.7% | inhibition [6] -0.18% | RAM network inhibition [7] 3.67%

Cc1ccc(S(=O)(=O)N2CCCC2C(=O)Nc2nccs2)cc1 (stereo unspecified)
inactive: growth inhibition [1] -15.2% | growth inhibition [2] -6.25% | viability increase [3] -1.37% | viability [4] 97% | viability [5] 98.6% | inhibition [6] -0.275% | RAM network inhibition [7] 4.76%

CCCOC(=O)CC1C(=O)NCCN1Cc1ccccc1C (stereo unspecified)
inactive: growth inhibition [1] -20.8% | growth inhibition [2] -0.97% | viability increase [3] -0.62% | viability [4] 98.8% | viability [5] 94.2% | inhibition [6] 1.71% | RAM network inhibition [7] 7.95%

CC(C)(C)NC(=O)c1cnn2c1NC(c1ccc(F)cc1)CC2C(F)(F)F (stereo unspecified)
inactive: growth inhibition [1] -14.6% | growth inhibition [2] -18.1% | viability increase [3] -0.08% | viability [4] 89.5% | viability [5] 87.1% | inhibition [6] 3.81% | RAM network inhibition [7] 6.9%
